Measured values from ChEMBL document CHEMBL4028810, “Synthesis and biological evaluation of novel chalcone derivatives as a new class of microtubule destabilizing agents” (Eur J Med Chem, 2017).
The source made the active and inactive calls. The rule behind the calls is not given here.

Tests used:
[1] = test system: MGC-803; assay: Cytotoxicity against human MGC803 cells after 48 hrs by MTT assay; assay type: functional, cell-based; details: MGC-803, 48 h
Summary of the method: (§1)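 Log-phase cells were seeded at about 1 × 10⁵ cells/mL in 96-well plates and allowed to settle 12 h at 37 °C in 5% CO₂. Compounds were added at five concentrations for 48 h. Absorbance was read at dual wavelength 570/630 nm. Survival was expressed as a percentage of control, and IC50 was calculated by the Bliss method (n = 5). Each test was run in triplicate.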

[2] = test system: HepG2; assay: Cytotoxicity against human HepG2 cells after 48 hrs by MTT assay; assay type: functional, cell-based; details: HepG2, 48 h; summary of the method: as §1
[3] = test system: T-24; assay: Cytotoxicity against human T24 cells after 48 hrs by MTT assay; assay type: functional, cell-based; details: T-24, 48 h; summary of the method: as §1
[4] = test system: NCI-H460; assay: Cytotoxicity against human NCI-H460 cells after 48 hrs by MTT assay; assay type: functional, cell-based; details: NCI-H460, 48 h; summary of the method: as §1
[5] = test system: L02; assay: Cytotoxicity against human HL7702 cells after 48 hrs by MTT assay; assay type: cell-based; details: L02, 48 h; summary of the method: as §1
[6] = test system: SK-OV-3; assay: Cytotoxicity against human SKOV3 cells after 48 hrs by MTT assay; assay type: functional, cell-based; details: SK-OV-3, 48 h; summary of the method: as §1
[7] = organism: Sus scrofa; assay: Inhibition of porcine brain tubulin polymerization at 15 uM measured at 1 min interval for 40 mins by spectrophotometric method
Summary of the method: (§2)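 Purified brain tubulin, final 3.0 mg/mL, was added to start the reaction in 80 mM PIPES pH 6.9, 2.0 mM MgCl₂, 0.5 mM EGTA, 1 mM GTP and 10.2% glycerol, with the other components prewarmed to 37 °C. Compounds were tested at 10 or 15 µM. Polymerization at 37 °C was followed as absorbance at 340 nm over 40 min.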

[8] = organism: Sus scrofa; assay: Inhibition of porcine brain tubulin polymerization at 10 uM measured at 1 min interval for 40 mins by spectrophotometric method; summary of the method: as §2
[9] = Cytotoxicity against human HeLa/TR cells after 48 hrs by MTT assay; assay type: functional, cell-based; summary of the method: as §1
[10] = test system: A549/TR; assay: Cytotoxicity against human A549/TR cells after 48 hrs by MTT assay; assay type: functional, cell-based; summary of the method: as §1
[11] = test system: HeLa; assay: Cytotoxicity against human HeLa cells after 48 hrs by MTT assay; assay type: functional, cell-based; summary of the method: as §1

Row | Structure (SMILES) | IC50 [1] [µM] | IC50 [2] [µM] | IC50 [3] [µM] | IC50 [4] [µM] | IC50 [5] [µM] | IC50 [6] [µM] | inhibition [7] | inhibition [8] | IC50 [9] [µM] | IC50 [10] [µM] | IC50 [11] [µM]
1 | COc1ccc(/C=C/C(=O)c2ccc(OC)c3c2OC(C)(C)C=C3)cc1OCC(=O)Nc1ccccc1 | 18.4 | 20.6 | 21.1 | 17.6 | > 50 | 20.8 |  |  |  |  | 
2 | COc1ccc(/C=C/C(=O)c2ccc(OC)c3c2OC(C)(C)C=C3)cc1OCC(=O)Nc1ccc(Br)cc1 | 17.2 | 22.7 | 19.9 | 20.5 | > 50 | 19 |  |  |  |  | 
3 | COc1ccc(/C=C/C(=O)c2cc(OC)c(OC)c(OC)c2)cc1OCC(=O)Nc1ccccc1Br | 14.6 | 15.2 | 19.1 | 10.3 | > 50 | 16.8 |  |  |  |  | 
4 | COc1ccc(NC(=O)COc2cc(/C=C/C(=O)c3ccc(OC)c4c3OC(C)(C)C=C4)ccc2OC)cc1 | 6.73 | 8.99 | 9.51 | 8.56 | > 50 | 9.02 |  |  |  |  | 
5 | COc1ccc(/C=C/C(=O)c2cc(OC)c(OC)c(OC)c2)cc1OCC(=O)Nc1ccc(O)cc1 | 36.6 | > 50 | > 50 | > 50 | > 50 | > 50 |  |  |  |  | 
6 | COc1ccc(/C=C/C(=O)c2cc(OC)c(OC)c(OC)c2)cc1OCC(=O)Nc1ccccc1C | 28.4 | 26.3 | 27.1 | 22.9 | > 50 | 28.4 |  |  |  |  | 
7 | COc1ccc(/C=C/C(=O)c2cc(OC)c(OC)c(OC)c2)cc1OCC(=O)Nc1ccccc1F | 8.09 | 7.58 | 10.7 | 6.71 | > 50 | 9.51 |  |  |  |  | 
8 | COc1ccc(/C=C/C(=O)c2ccc(OC)c3c2OC(C)(C)C=C3)cc1OCC(=O)Nc1ccc(F)cc1 | 13.5 | 14.1 | 17.6 | 14.2 | > 50 | 13.9 |  |  |  |  | 
9 | COc1ccccc1NC(=O)COc1cc(/C=C/C(=O)c2ccc(OC)c3c2OC(C)(C)C=C3)ccc1OC | 6.72 | 7.35 | 7.84 | 5.48 | > 50 | 8.24 | Active |  |  |  | 
10 | COc1ccc(/C=C\c2cc(OC)c(OC)c(OC)c2)cc1O |  |  |  |  |  |  |  | Active |  |  | 
11 | COc1ccc(/C=C/C(=O)c2ccc(OC)c3c2OC(C)(C)C=C3)cc1OCC(=O)Nc1ccccc1C | 10.3 | 9.44 | 9.86 | 7.96 | > 50 | 10 |  |  |  |  | 
12 | COc1ccc(/C=C/C(=O)c2ccc(OC)c3c2OC(C)(C)C=C3)cc1OCC(=O)Nc1ccc(Cl)cc1 | 19.4 | 15.4 | 17.1 | 12.9 | > 50 | 20 |  |  |  |  | 
13 | COc1ccc(NC(=O)COc2cc(/C=C/C(=O)c3cc(OC)c(OC)c(OC)c3)ccc2OC)cc1 | 8.52 | 7.66 | 9.36 | 7.07 | > 50 | 9.82 |  |  |  |  | 
14 | COc1ccc(/C=C/C(=O)c2cc(OC)c(OC)c(OC)c2)cc1OCC(=O)Nc1ccc(Cl)cc1 | 26.3 | 20.5 | 21.7 | 20.1 | > 50 | 27.2 |  |  |  |  | 
15 | COc1ccc(/C=C/C(=O)c2ccc(OC)c3c2OC(C)(C)C=C3)cc1OCC(=O)Nc1ccc(C)cc1 | 8.23 | 9.32 | 10.1 | 8.77 | > 50 | 9.58 |  |  |  |  | 
16 | COc1ccc(/C=C/C(=O)c2cc(OC)c(OC)c(OC)c2)cc1OCC(=O)Nc1ccc(F)cc1 | 20.9 | 21.2 | 24.7 | 19.2 | > 50 | 22.5 |  |  |  |  | 
17 | COc1ccc(/C=C/C(=O)c2ccc(OC)c3c2OC(C)(C)C=C3)cc1 [MILLEPACHINE] | 11 | 4.54 | 11.1 | 7.65 | 25.1 | 9.85 |  |  |  |  | 
18 | COc1ccc(/C=C/C(=O)c2cc(OC)c(OC)c(OC)c2)cc1OCC(=O)Nc1ccc(Br)cc1 | 12.9 | 10.5 | 11.6 | 10.3 | > 50 | 13.1 |  |  |  |  | 
19 | COc1ccccc1NC(=O)COc1cc(/C=C/C(=O)c2cc(OC)c(OC)c(OC)c2)ccc1OC | 14.9 | 13.6 | 17.4 | 12.1 | > 50 | 16.2 |  |  |  |  | 
20 | COc1ccc(/C=C/C(=O)c2ccc(OC)c3c2OC(C)(C)C=C3)cc1OCC(=O)Nc1ccccc1F | 20.6 | 19.1 | 17.5 | 17 | > 50 | 18.7 |  |  |  |  | 
21 | COc1ccc(/C=C/C(=O)c2cc(OC)c(OC)c(OC)c2)cc1OCC(=O)Nc1ccc(C)cc1 | 10.3 | 8.97 | 11.6 | 7.69 | > 50 | 10.3 |  |  |  |  | 
22 | COc1ccc(/C=C/C(=O)c2ccc(OC)c3c2OC(C)(C)C=C3)cc1OCC(=O)Nc1ccc(O)cc1 | 20.9 | 15.6 | 18.3 | 18 | > 50 | 14.5 |  |  |  |  | 
23 | COc1ccc(/C=C/C(=O)c2ccc(OC)c3c2OC(C)(C)C=C3)cc1OCC(=O)Nc1ccccc1Cl | 14.2 | 11.8 | 15.4 | 13 | > 50 | 14.6 |  |  |  |  | 
24 | COc1ccc(/C=C/C(=O)c2cc(OC)c(OC)c(OC)c2)cc1OCC(=O)Nc1ccccc1 | 14.6 | 10.1 | 12.6 | 11.3 | > 50 | 10.7 |  |  |  |  | 
25 | CC(=O)O[C@H]1C(=O)[C@@]2(C)[C@H]([C@H](OC(=O)c3ccccc3)[C@]3(O)C[C@H](OC(=O)[C@H](O)[C@@H](NC(=O)c4ccccc4)c4ccccc4)C(C)=C1C3(C)C)[C@]1(OC(C)=O)CO[C@@H]1C[C@@H]2O [PACLITAXEL] |  |  |  |  |  |  |  | Active | 1.53 | 1.51 | 0.00821
26 | COc1ccc(/C=C/C(=O)c2ccc(OC)c3c2OC(C)(C)C=C3)cc1OCC(=O)Nc1ccccc1Br | 32.7 | 27.8 | 23.2 | 20 | > 50 | 30.3 |  |  |  |  | 
